Results as given in ChEMBL document CHEMBL5356993, “Novel pyrazolo[3,4-d]pyrimidine derivatives: design, synthesis, anticancer evaluation, VEGFR-2 inhibition, and antiangiogenic activity” (RSC Med Chem, 2023).

Tests used:
[1] = Selectivity index, ratio of IC50 for human MCF-10A cells to IC50 for human MDA-MB-468 cells; settings: MCF-10A cells versus MDA-MB-468 cells
[2] = molecular target: Vascular endothelial growth factor receptor 2 (Homo sapiens, UniProt P35968); experiment: Inhibition of VEGFR-2 (unknown origin) incubated for 45 mins by Kinase-Glo Max assay
[3] = tested on: HOP-62; experiment: Antiproliferative activity against human HOP-62 cells assessed as cell growth inhibition at 10 uM incubated for 48 hrs by SRB assay relative to control; type: functional; settings: read-out: GI
[4] = tested on: A498; experiment: Antiproliferative activity against human A498 cells assessed as cell growth inhibition at 10 uM incubated for 48 hrs by SRB assay relative to control; type: functional; settings: read-out: GI
Method in brief: (§1)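 Cells plated in 96-well plates at […] cells/well and preincubated 24 h at 37 °C, 5% CO2. Time-zero plates were TCA-fixed. Compound was diluted in medium with 50 µg/mL gentamicin and cells exposed for 48 h. Adherent cells fixed with 10% final TCA; suspension cells with 16% final TCA. Plates stained with 0.4% SRB in 1% acetic acid, dye solubilized in 10 mM Trizma, absorbance read at 515 nm. Percent growth calculated against time-zero and control.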

[5] = tested on: OVCAR-4; experiment: Antiproliferative activity against human OVCAR-4 cells assessed as cell growth inhibition at 10 uM incubated for 48 hrs by SRB assay relative to control; type: functional; settings: read-out: GI
[6] = tested on: COLO 205; experiment: Antiproliferative activity against human COLO 205 cells assessed as cell growth inhibition at 10 uM incubated for 48 hrs by SRB assay relative to control; type: functional; settings: read-out: GI
[7] = tested on: SW-620; experiment: Antiproliferative activity against human SW620 cells assessed as cell growth inhibition at 10 uM incubated for 48 hrs by SRB assay relative to control; type: functional; settings: read-out: GI
Method in brief: (§2)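 Cells pre-incubated 24 h at 37°C, 5% CO2, then exposed to compound (DMSO stock diluted in medium with 50 µg/mL gentamicin) for 48 h. Adherent cells fixed with cold TCA (final 10%, 60 min, 4°C); suspension cells fixed with 16% TCA final. Stained with 0.4% SRB in 1% acetic acid for 10 min, dye solubilized in 10 mM Trizma base, absorbance read at 515 nm. Growth calculated against time-zero and untreated control plates.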

[8] = Cytotoxicity against human MCF-10A cells assessed as cell growth inhibition incubated for 72 hrs by MTT assay
[9] = tested on: T47D; experiment: Cytotoxicity against human T47D cells assessed as cell growth inhibition incubated for 72 hrs by MTT assay; type: functional, cell-based
[10] = tested on: HT-29; experiment: Antiproliferative activity against human HT-29 cells assessed as cell growth inhibition at 10 uM incubated for 48 hrs by SRB assay relative to control; type: functional; settings: read-out: GI; method in brief: as §1
[11] = tested on: MDA-MB-435; experiment: Antiproliferative activity against human MDA-MB-435 cells assessed as cell growth inhibition at 10 uM incubated for 48 hrs by SRB assay relative to control; type: functional; settings: read-out: GI
[12] = tested on: SF-539; experiment: Antiproliferative activity against human SF-539 cells assessed as cell growth inhibition at 10 uM incubated for 48 hrs by SRB assay relative to control; type: functional; settings: read-out: GI; method in brief: as §1
[13] = tested on: LOX IMVI; experiment: Antiproliferative activity against human LOX IMVI cells assessed as cell growth inhibition at 10 uM incubated for 48 hrs by SRB assay relative to control; type: functional; settings: read-out: GI
[14] = tested on: MDA-MB-468; experiment: Cytotoxicity against human MDA-MB-468 cells assessed as cell growth inhibition incubated for 72 hrs by MTT assay; type: functional, cell-based; settings: MDA-MB-468, 72 h
[15] = tested on: NCI-H23; experiment: Antiproliferative activity against human NCI-H23 cells assessed as cell growth inhibition at 10 uM incubated for 48 hrs by SRB assay relative to control; type: functional; settings: read-out: GI
[16] = tested on: HOP-92; experiment: Antiproliferative activity against human HOP-92 cells assessed as cell growth inhibition at 10 uM incubated for 48 hrs by SRB assay relative to control; type: functional; settings: read-out: GI; method in brief: as §1
[17] = Selectivity index, ratio of IC50 for human MCF-10A cells to IC50 for human T47D cells; settings: MCF-10A cells versus T47D cells
[18] = tested on: K562; experiment: Antiproliferative activity against human K562 cells assessed as cell growth inhibition at 10 uM incubated for 48 hrs by SRB assay relative to control; type: functional; settings: read-out: GI
[19] = tested on: A549; experiment: Antiproliferative activity against human A549 cells assessed as cell growth inhibition at 10 uM incubated for 48 hrs by SRB assay relative to control; type: functional; settings: read-out: GI
[20] = tested on: SNB-19; experiment: Antiproliferative activity against human SNB-19 cells assessed as cell growth inhibition at 10 uM incubated for 48 hrs by SRB assay relative to control; type: functional; settings: read-out: GI; method in brief: as §2
[21] = tested on: UACC-257; experiment: Antiproliferative activity against human UACC-257 cells assessed as cell growth inhibition at 10 uM incubated for 48 hrs by SRB assay relative to control; type: functional; settings: read-out: GI; method in brief: as §2
[22] = tested on: NCI-H226; experiment: Antiproliferative activity against human NCI-H226 cells assessed as cell growth inhibition at 10 uM incubated for 48 hrs by SRB assay relative to control; type: functional; settings: read-out: GI; method in brief: as §1
[23] = tested on: HCT-116; experiment: Antiproliferative activity against human HCT-116 cells assessed as cell growth inhibition at 10 uM incubated for 48 hrs by SRB assay relative to control; type: functional; settings: read-out: GI
[24] = tested on: SF-268; experiment: Antiproliferative activity against human SF-268 cells assessed as cell growth inhibition at 10 uM incubated for 48 hrs by SRB assay relative to control; type: functional; settings: read-out: GI
[25] = tested on: SNB-75; experiment: Antiproliferative activity against human SNB-75 cells assessed as cell growth inhibition at 10 uM incubated for 48 hrs by SRB assay relative to control; type: functional; settings: read-out: GI; method in brief: as §2
[26] = tested on: UACC-62; experiment: Antiproliferative activity against human UACC-62 cells assessed as cell growth inhibition at 10 uM incubated for 48 hrs by SRB assay relative to control; type: functional; settings: read-out: GI; method in brief: as §2
[27] = tested on: 786-0; experiment: Antiproliferative activity against human 786-0 cells assessed as cell growth inhibition at 10 uM incubated for 48 hrs by SRB assay relative to control; type: functional; settings: read-out: GI
[28] = tested on: T47D; experiment: Antiproliferative activity against human T47D cells assessed as cell growth inhibition at 10 uM incubated for 48 hrs by SRB assay relative to control; type: functional; settings: read-out: GI; method in brief: as §2
[29] = tested on: NCI/ADR-RES; experiment: Antiproliferative activity against human NCI-ADR-RES cells assessed as cell growth inhibition at 10 uM incubated for 48 hrs by SRB assay relative to control; type: functional; settings: read-out: GI
[30] = tested on: EKVX; experiment: Antiproliferative activity against human EKVX cells assessed as cell growth inhibition at 10 uM incubated for 48 hrs by SRB assay relative to control; type: functional; settings: read-out: GI
[31] = tested on: NCI-H460; experiment: Antiproliferative activity against human NCI-H460 cells assessed as cell growth inhibition at 10 uM incubated for 48 hrs by SRB assay relative to control; type: functional; settings: read-out: GI
[32] = tested on: HUVEC; experiment: Antiangiogenic activity against HUVEC cells assessed as decrease in healing rate at IC50 incubated for 72 hrs by wound healing assay relative to control; type: functional, Homo sapiens; design: scale not given: the % may be the effect or the level left
[33] = tested on: MDA-MB-468; experiment: Induction of cell cycle arrest in human MDA-MB-468 cells assessed as accumulation of cells at G2/M phase at IC50 incubated for 24 hrs by RNase/PI staining based flow cytometry (reference value: 16.13 %); type: functional
[34] = tested on: MDA-MB-468; experiment: Induction of cell cycle arrest in human MDA-MB-468 cells assessed as accumulation of cells at G0 to G1 phase at IC50 incubated for 24 hrs by RNase/PI staining based flow cytometry (reference value: 59.02 %); type: functional

Chain of Vascular endothelial growth factor receptor 2 (P35968 whole entry): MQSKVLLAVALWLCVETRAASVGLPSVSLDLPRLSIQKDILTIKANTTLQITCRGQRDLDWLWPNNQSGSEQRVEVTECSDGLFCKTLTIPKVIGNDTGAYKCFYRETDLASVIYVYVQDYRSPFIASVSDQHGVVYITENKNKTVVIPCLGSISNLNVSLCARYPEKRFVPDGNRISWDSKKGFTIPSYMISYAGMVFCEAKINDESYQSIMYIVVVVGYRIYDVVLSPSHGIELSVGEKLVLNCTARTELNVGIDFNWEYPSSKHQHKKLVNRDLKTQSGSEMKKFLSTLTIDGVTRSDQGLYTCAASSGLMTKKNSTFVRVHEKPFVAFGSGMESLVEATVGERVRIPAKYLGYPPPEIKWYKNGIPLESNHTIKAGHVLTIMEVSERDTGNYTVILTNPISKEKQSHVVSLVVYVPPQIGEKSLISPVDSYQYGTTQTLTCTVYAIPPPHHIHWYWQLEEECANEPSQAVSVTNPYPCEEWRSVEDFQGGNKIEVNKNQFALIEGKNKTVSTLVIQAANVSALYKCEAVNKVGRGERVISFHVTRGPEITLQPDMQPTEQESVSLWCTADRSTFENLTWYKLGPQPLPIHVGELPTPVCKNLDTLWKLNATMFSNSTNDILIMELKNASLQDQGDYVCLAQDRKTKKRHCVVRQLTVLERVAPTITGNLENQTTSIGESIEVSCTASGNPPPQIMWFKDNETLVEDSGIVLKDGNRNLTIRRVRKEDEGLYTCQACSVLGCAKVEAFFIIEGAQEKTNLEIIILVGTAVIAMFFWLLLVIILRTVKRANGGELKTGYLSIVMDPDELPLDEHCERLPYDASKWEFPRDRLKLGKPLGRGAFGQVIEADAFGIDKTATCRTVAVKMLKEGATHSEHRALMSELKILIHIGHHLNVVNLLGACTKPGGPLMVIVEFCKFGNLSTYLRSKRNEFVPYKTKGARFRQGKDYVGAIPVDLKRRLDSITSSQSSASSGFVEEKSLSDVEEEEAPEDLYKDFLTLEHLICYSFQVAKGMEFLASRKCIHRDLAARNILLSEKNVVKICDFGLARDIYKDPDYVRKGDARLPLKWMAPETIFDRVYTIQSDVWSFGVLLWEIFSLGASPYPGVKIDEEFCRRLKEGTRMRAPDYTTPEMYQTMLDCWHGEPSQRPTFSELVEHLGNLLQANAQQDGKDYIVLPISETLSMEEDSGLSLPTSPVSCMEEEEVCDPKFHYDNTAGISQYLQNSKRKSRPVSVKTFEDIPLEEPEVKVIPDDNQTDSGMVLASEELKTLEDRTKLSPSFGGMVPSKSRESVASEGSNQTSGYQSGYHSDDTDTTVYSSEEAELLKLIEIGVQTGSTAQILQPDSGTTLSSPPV

| Compound | selectivity ratio [1] | IC50 [2] | inhibition of growth at 10 µM [3] | inhibition of growth at 10 µM [4] | inhibition of growth at 10 µM [5] | inhibition of growth at 10 µM [6] | inhibition of growth at 10 µM [7] | IC50 at 72 h [8] | IC50 [9] | inhibition of growth at 10 µM [10] | inhibition of growth at 10 µM [11] | inhibition of growth at 10 µM [12] | inhibition of growth at 10 µM [13] | IC50 [14] | inhibition of growth at 10 µM [15] | inhibition of growth at 10 µM [16] | selectivity ratio [17] | inhibition of growth at 10 µM [18] | inhibition of growth at 10 µM [19] | inhibition of growth at 10 µM [20] | further results |
| --- | --- | --- | --- | --- | --- | --- | --- | --- | --- | --- | --- | --- | --- | --- | --- | --- | --- | --- | --- | --- | --- |
| Cc1nc2c(cnn2-c2ccccc2)c(=O)n1-c1ccc(NC(=O)c2ccc(Cl)cc2)cc1 | 3.24 | 0.2 µM | 41.1% | < 15% | 53.9% | 18.8% | 17.3% | 34.6 µM | 20.1 µM | 28% | 30.2% | < 15% | 33.4% | 10.7 µM | 47.2% | 37.8% | 1.72 | 61.3% | 26.1% | 16.3% | inhibition of growth at 10 µM [21]: 53.9%; inhibition of growth at 10 µM [22]: 49.1%; inhibition of growth at 10 µM [23]: 44.5%; inhibition of growth at 10 µM [24]: < 15%; inhibition of growth at 10 µM [25]: 27.5%; inhibition of growth at 10 µM [26]: 32.2%; inhibition of growth at 10 µM [27]: 20.3%; inhibition of growth at 10 µM [28]: 72.5%; inhibition of growth at 10 µM [29]: 44.5%; inhibition of growth at 10 µM [30]: 68.5%; inhibition of growth at 10 µM [31]: 28.8% |
| Cc1nc2c(cnn2-c2ccccc2)c(=O)n1-c1ccc(NC(=O)c2ccccc2)cc1 | 2.05 | 0.178 µM | 37.9% | < 15% | 53.2% | 20.2% | < 15% | 55.5 µM | 35.5 µM | 25.2% | 27.2% | 19.8% | 26.8% | 27 µM | 45.5% | 29.2% | 1.56 | 66.8% | 28.9% | 23.6% | inhibition of growth at 10 µM [21]: 46.9%; inhibition of growth at 10 µM [22]: 44.7%; inhibition of growth at 10 µM [23]: 41.9%; inhibition of growth at 10 µM [24]: 21.5%; inhibition of growth at 10 µM [25]: 43.2%; inhibition of growth at 10 µM [26]: 36.8%; inhibition of growth at 10 µM [27]: 20.4%; inhibition of growth at 10 µM [28]: 72.4%; inhibition of growth at 10 µM [29]: 30.4%; inhibition of growth at 10 µM [30]: 65.7%; inhibition of growth at 10 µM [31]: 27.9% |
| Cc1nc2c(cnn2-c2ccccc2)c(=O)n1-c1ccc(NC(=O)c2ccc(F)cc2)cc1 | 6.81 | 0.063 µM | 35.4% | < 15% | 59.9% | 37.7% | 23.5% | 22.8 µM | 4.79 µM | 36.5% | 46.2% | < 15% | 38.2% | 3.34 µM | 49.8% | < 15% | 4.75 | 72.8% | 45% | 19.6% | Activity [32]: 23%; Activity [33]: 9.12%; Activity [34]: 52.86%; inhibition of growth at 10 µM [21]: 68.2%; inhibition of growth at 10 µM [22]: 43.8%; inhibition of growth at 10 µM [23]: 51.7%; inhibition of growth at 10 µM [24]: < 15%; inhibition of growth at 10 µM [25]: 35.5%; inhibition of growth at 10 µM [26]: 36.9%; inhibition of growth at 10 µM [27]: 17.5%; inhibition of growth at 10 µM [28]: 82%; inhibition of growth at 10 µM [29]: 57.2%; inhibition of growth at 10 µM [30]: 69.8%; inhibition of growth at 10 µM [31]: 45.6% |
